Measured values reported in ChEMBL document CHEMBL1687899, “Structure-activity relationships in nucleotide oligomerization domain 1 (Nod1) agonistic γ-glutamyldiaminopimelic acid derivatives” (J Med Chem, 2011).
pEC50: −log10 of the molar value. Each block holds one compound with its values, some of them ahead of it. Active and inactive are the calls of the source. The calls are words filed in the database; no cut-off is given here.

How the values were obtained:
[1] = molecular target: T1, Nucleotide-binding oligomerization domain-containing protein 1 (Homo sapiens, UniProt Q9Y239); assay: Agonist activity at human NOD-1 expressed in human HEK293 cells assessed as NF-kappaB induction by spectrophotometric analysis; assay type: functional, cell-based
T1 sequence (Q9Y239 whole entry): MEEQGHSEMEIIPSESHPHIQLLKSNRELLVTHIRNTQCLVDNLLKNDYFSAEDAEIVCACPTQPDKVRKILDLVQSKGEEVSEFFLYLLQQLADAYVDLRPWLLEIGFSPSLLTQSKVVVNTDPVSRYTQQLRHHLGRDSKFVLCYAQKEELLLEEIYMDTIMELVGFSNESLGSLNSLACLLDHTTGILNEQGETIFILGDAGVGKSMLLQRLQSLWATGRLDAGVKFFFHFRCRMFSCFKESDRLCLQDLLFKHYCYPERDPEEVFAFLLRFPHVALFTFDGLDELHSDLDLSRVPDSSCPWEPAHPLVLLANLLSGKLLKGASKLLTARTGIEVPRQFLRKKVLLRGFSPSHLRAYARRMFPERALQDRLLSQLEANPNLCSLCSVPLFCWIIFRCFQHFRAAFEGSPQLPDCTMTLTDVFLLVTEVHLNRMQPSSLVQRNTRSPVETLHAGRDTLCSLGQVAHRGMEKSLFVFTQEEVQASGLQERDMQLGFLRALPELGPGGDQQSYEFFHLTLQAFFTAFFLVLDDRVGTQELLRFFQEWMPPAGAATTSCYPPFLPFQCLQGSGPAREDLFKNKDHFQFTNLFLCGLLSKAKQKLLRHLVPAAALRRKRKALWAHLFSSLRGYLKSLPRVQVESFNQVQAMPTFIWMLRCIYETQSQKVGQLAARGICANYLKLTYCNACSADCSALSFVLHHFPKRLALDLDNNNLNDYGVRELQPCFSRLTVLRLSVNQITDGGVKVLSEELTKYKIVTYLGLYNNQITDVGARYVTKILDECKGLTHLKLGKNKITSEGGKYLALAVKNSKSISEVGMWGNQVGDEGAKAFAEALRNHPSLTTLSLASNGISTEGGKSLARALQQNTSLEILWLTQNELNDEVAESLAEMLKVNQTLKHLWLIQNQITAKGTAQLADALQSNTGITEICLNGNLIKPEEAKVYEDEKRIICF
Procedure, shortened: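 HEK-Blue cells (HEK293 stably transfected with human Nod1 and an NF-κB/AP-1-inducible secreted alkaline phosphatase reporter) were kept in selection medium with zeocin and normocin. Cells at ~10^5 cells/mL were grown to confluency and then given graded compound concentrations. Supernatant sAP was read spectrophotometrically at 620 nm with an alkaline phosphatase-specific chromogen.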

PBMC [2] = assay: Upregulation of interleukin 1F5 in human PBMC at 20 ug/ml after 2 hrs; assay type: functional
Procedure, shortened: (§1)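 PBMCs were isolated from fresh heparin-anticoagulated human blood and stimulated with compound at 20 μg/mL for 2 h. Total RNA was extracted from treated and negative-control PBMC samples for transcriptomal profiling.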

PBMC [3] = assay: Downregulation of interleukin 22RA1 in human PBMC at 20 ug/ml after 2 hrs; assay type: functional; procedure, shortened: as §1
PBMC [4] = assay: Upregulation of interleukin 3 in human PBMC at 20 ug/ml after 2 hrs; assay type: functional; procedure, shortened: as §1
PBMC [5] = assay: Downregulation of interleukin 1RAP in human PBMC at 20 ug/ml after 2 hrs; assay type: functional; procedure, shortened: as §1
PBMC [6] = assay: Downregulation of interleukin 31RA in human PBMC at 20 ug/ml after 2 hrs; assay type: functional; procedure, shortened: as §1
[7] = molecular target: Triggering receptor expressed on myeloid cells 1 (Homo sapiens) (UniProt Q9NP99); assay: Induction of TREM-1-mediated activation of p38 MAPK signalling pathway in human PBMC at 20 ug/ml; procedure, shortened: as §1
Triggering receptor expressed on myeloid cells 1 (Homo sapiens), sequence (Q9NP99 whole entry, looked up): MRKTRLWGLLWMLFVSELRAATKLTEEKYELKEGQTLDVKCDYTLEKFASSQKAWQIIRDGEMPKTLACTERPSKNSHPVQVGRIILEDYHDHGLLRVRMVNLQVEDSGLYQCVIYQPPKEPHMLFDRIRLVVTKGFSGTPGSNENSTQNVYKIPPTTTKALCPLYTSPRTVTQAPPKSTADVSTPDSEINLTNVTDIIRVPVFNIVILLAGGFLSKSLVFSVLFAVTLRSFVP

PBMC [8] = assay: Upregulation of interleukin 12B in human PBMC at 20 ug/ml after 2 hrs; assay type: functional; procedure, shortened: as §1
[9] = molecular target: Triggering receptor expressed on myeloid cells 1 (Homo sapiens) (UniProt Q9NP99); assay: Induction of TREM-1-mediated activation of PPAR signalling pathway in human PBMC at 20 ug/ml; procedure, shortened: as §1
[10] = molecular target: Triggering receptor expressed on myeloid cells 1 (Homo sapiens) (UniProt Q9NP99); assay: Induction of TREM-1-mediated dendritic cell maturation in human PBMC at 20 ug/ml; procedure, shortened: as §1
PBMC [11] = assay: Upregulation of interleukin 8 in human PBMC at 20 ug/ml after 2 hrs; assay type: functional; procedure, shortened: as §1
PBMC [12] = assay: Downregulation of interleukin 1RAPL1 in human PBMC at 20 ug/ml after 2 hrs; assay type: functional; procedure, shortened: as §1
[13] = molecular target: Triggering receptor expressed on myeloid cells 1 (Homo sapiens) (UniProt Q9NP99); assay: Induction of TREM-1-mediated LXR/RXR activation in human PBMC at 20 ug/ml; procedure, shortened: as §1
PBMC [14] = assay: Upregulation of interleukin 1B in human PBMC at 20 ug/ml after 2 hrs; assay type: functional; procedure, shortened: as §1
[15] = molecular target: Triggering receptor expressed on myeloid cells 1 (Homo sapiens) (UniProt Q9NP99); assay: Induction of TREM-1-mediated activation of IL-10 signalling pathway in human PBMC at 20 ug/ml; procedure, shortened: as §1
PBMC [16] = assay: Upregulation of interleukin 17RD in human PBMC at 20 ug/ml after 2 hrs; assay type: functional; procedure, shortened: as §1
PBMC [17] = assay: Upregulation of interleukin 1F9 in human PBMC at 20 ug/ml after 2 hrs; assay type: functional; procedure, shortened: as §1
[18] = molecular target: Triggering receptor expressed on myeloid cells 1 (Homo sapiens) (UniProt Q9NP99); assay: Induction of TREM-1-mediated activation of IRF by cytosolic pattern recognition receptors in human PBMC at 20 ug/ml; procedure, shortened: as §1
[19] = molecular target: Triggering receptor expressed on myeloid cells 1 (Homo sapiens) (UniProt Q9NP99); assay: Induction of TREM-1-mediated activation of NF-kappaB signalling pathway in human PBMC at 20 ug/ml; procedure, shortened: as §1
[20] = molecular target: Triggering receptor expressed on myeloid cells 1 (Homo sapiens) (UniProt Q9NP99); assay: Induction of TREM-1-mediated activation of IL-6 signaling pathway in human PBMC at 20 ug/ml; procedure, shortened: as §1
PBMC [21] = assay: Upregulation of interleukin 24 in human PBMC at 20 ug/ml after 2 hrs; assay type: functional; procedure, shortened: as §1
PBMC [22] = assay: Upregulation of interleukin 2RA in human PBMC at 20 ug/ml after 2 hrs; assay type: functional; procedure, shortened: as §1
PBMC [23] = assay: Upregulation of interleukin 20 in human PBMC at 20 ug/ml after 2 hrs; assay type: functional; procedure, shortened: as §1
[24] = molecular target: Triggering receptor expressed on myeloid cells 1 (Homo sapiens) (UniProt Q9NP99); assay: Induction of TREM-1-mediated activation of IL12 signalling and production in human PBMC at 20 ug/ml; procedure, shortened: as §1
[25] = Upregulation of CD11b expression in human […] by flow cytometry; assay type: functional, cell-based
Procedure, shortened: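 Fresh anticoagulated human whole blood was incubated with graded compound dilutions for 1 h at 37°C, with saline negative controls. Samples were chilled 15 min, then stained with anti-CD11b/Mac-1 on ice for 30 min so only surface CD11b was labelled. Erythrocytes were lysed and leukocytes fixed, then washed. Flow cytometry in single-color PE mode acquired 20,000 gated events.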

PBMC [26] = assay: Upregulation of interleukin 1alpha in human PBMC at 20 ug/ml after 2 hrs; assay type: functional; procedure, shortened: as §1
[27] = molecular target: Triggering receptor expressed on myeloid cells 1 (Homo sapiens) (UniProt Q9NP99); assay: Induction of TREM-1-mediated activation of TNFR2 signalling pathway in human PBMC at 20 ug/ml; procedure, shortened: as §1
[28] = molecular target: Triggering receptor expressed on myeloid cells 1 (Homo sapiens) (UniProt Q9NP99); assay: Induction of TREM-1-mediated T-helper cell differentiation in human PBMC at 20 ug/ml; assay type: cell-based; procedure, shortened: as §1
PBMC [29] = assay: Upregulation of interleukin 1RN in human PBMC at 20 ug/ml after 2 hrs; assay type: functional; procedure, shortened: as §1
PBMC [30] = assay: Upregulation of interleukin 6 in human PBMC at 20 ug/ml after 2 hrs; assay type: functional; procedure, shortened: as §1
[31] = molecular target: Triggering receptor expressed on myeloid cells 1 (Homo sapiens) (UniProt Q9NP99); assay: Induction of TREM-1-mediated activation of communication between innate and adaptive immune cells in human PBMC at 20 ug/ml; assay type: cell-based; procedure, shortened: as §1
PBMC [32] = assay: Upregulation of interleukin 22 in human PBMC at 20 ug/ml after 2 hrs; assay type: functional; procedure, shortened: as §1
PBMC [33] = assay: Downregulation of interleukin 8RB in human PBMC at 20 ug/ml after 2 hrs; assay type: functional; procedure, shortened: as §1
PBMC [34] = assay: Upregulation of interleukin 1F10 in human PBMC at 20 ug/ml after 2 hrs; assay type: functional; procedure, shortened: as §1
[35] = molecular target: Triggering receptor expressed on myeloid cells 1 (Homo sapiens) (UniProt Q9NP99); assay: Induction of TREM-1-mediated activation of IL-9 signalling pathway in human PBMC at 20 ug/ml; procedure, shortened: as §1
PBMC [36] = assay: Upregulation of interleukin 18 in human PBMC at 20 ug/ml after 2 hrs; assay type: functional; procedure, shortened: as §1
PBMC [37] = assay: Upregulation of interleukin 17A in human PBMC at 20 ug/ml after 2 hrs; assay type: functional; procedure, shortened: as §1
PBMC [38] = assay: Upregulation of interleukin 19 in human PBMC at 20 ug/ml after 2 hrs; assay type: functional; procedure, shortened: as §1
PBMC [39] = assay: Upregulation of interleukin 10 in human PBMC at 20 ug/ml after 2 hrs; assay type: functional; procedure, shortened: as §1
[40] = Upregulation of p38 MAPK expression in human […] by flow cytometry; assay type: functional, cell-based
Procedure, shortened: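 Fresh heparinized human whole blood was incubated with graded compound concentrations diluted in saline for 15 min at 37°C. Erythrocytes were lysed and leukocytes fixed in one step, then permeabilized in ice-cold methanol for 30 min. Cells were stained 60 min with PE anti-phospho-p38MAPK (pT180/pY182) or a PE IgG1 κ isotype control. Flow cytometry acquired 20,000 gated events.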

SMILES: CCCCCCCCCCCOC(=O)CCCC(=O)NC(CCCC(N)C(=O)O)C(=O)O (stereo unspecified)
- pEC50 [1]: 9.41

SMILES: CCCCCCCCCCCC(=O)N[C@H](CCC(=O)NCCCC[C@H](N)C(=O)O)C(=O)O
- pEC50 [1]: 9.02

SMILES: CCCCCCCCCCCC(=O)N[C@H](CCC(=O)NCCCCCN)C(=O)O
- pEC50 [1]: < 7.00

SMILES: CCCCCCCCCCCSC(=O)[C@H](N)CCC(=O)NC(CCCC(N)C(=O)OCC)C(=O)OCC (stereo partly specified)
- pEC50 [1]: 9.74

Compounds with a higher pEC50 [1], results first:

- pEC50 [1]: 9.84
SMILES: CCCCCCCCCCCC(=O)N[C@H](CCC(=O)NC(CCCC(N)C(=O)OCC)C(=O)OCC)C(=O)O (stereo partly specified)

- pEC50 [1]: 10.16
SMILES: CCCCCCCCCCCC(=O)N[C@H](CCC(=O)NC(CCCC(N)C(=O)O)C(=O)O)C(=O)OCC (stereo partly specified)

- Activity [7]: Active
- Activity [9]: Active
- Activity [10]: Active
- Activity [13]: Active
- Activity [15]: Active
- Activity [18]: Active
- Activity [19]: Active
- Activity [20]: Active
- pEC50 [1]: 11.82
- Activity [24]: Active
- Activity [27]: Active
- Activity [28]: Active
- Activity [31]: Active
- Activity [35]: Active
SMILES: CCCCCCCCCCCCN(CCCCCCCCCCCC)[C@H](CCC(=O)NC(CCCC(N)C(=O)O)C(=O)O)C(=O)O (stereo partly specified)
- fold change (FC) (PBMC [2]): 3.15
- fold change (FC) (PBMC [3]): 3.69
- fold change (FC) (PBMC [4]): 5.99
- fold change (FC) (PBMC [5]): 2.02
- fold change (FC) (PBMC [6]): 4.05
- fold change (FC) (PBMC [8]): 6.13
- fold change (FC) (PBMC [11]): 2.29
- fold change (FC) (PBMC [12]): 2.06
- fold change (FC) (PBMC [14]): 4.14
- fold change (FC) (PBMC [16]): 3.17
- fold change (FC) (PBMC [17]): 11.1
- fold change (FC) (PBMC [21]): 3.41
- fold change (FC) (PBMC [22]): 3.57
- fold change (FC) (PBMC [23]): 4
- Activity [25]: Dose-dependent effect
- fold change (FC) (PBMC [26]): 14.34
- fold change (FC) (PBMC [29]): 4.94
- fold change (FC) (PBMC [30]): 29.54
- fold change (FC) (PBMC [32]): 3.87
- fold change (FC) (PBMC [33]): 2.75
- fold change (FC) (PBMC [34]): 2.05
- fold change (FC) (PBMC [36]): 2.03
- fold change (FC) (PBMC [37]): 10.56
- fold change (FC) (PBMC [38]): 30.39
- fold change (FC) (PBMC [39]): 3.62
- Activity [40]: Dose-dependent effect
